Numbered stars: 1 amine (or outer) side, 2 acyl side, 3 side chain; on linkers, the order of the positions; unused ones are H or OH. Square brackets hold non-standard residues; d marks the D form. Peptide text beside a SMILES is read from it. dGly(5-dibenzosuberyl) = N[C@@H](C(=O)O)C1c2ccccc2CCc2ccccc21; X2 = O=C([C@@H](N[*:1])C1c2ccccc2CCc2ccccc21)[*:2]; NMeDip = CN[C@H](C(=O)O)C(c1ccccc1)c1ccccc1; NMeW = CN[C@@H](Cc1c[nH]c2ccccc12)C(=O)O; Dip = N[C@H](C(=O)O)C(c1ccccc1)c1ccccc1; NMeI = CC[C@H](C)[C@H](NC)C(=O)O; NMeD = CN[C@@H](CC(=O)O)C(=O)O
Experiments:
[1] = Stability in rat intestinal perfusate; type: ADME
Summary of the method: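 Stability measured by incubation in rat intestinal perfusate in vitro. Values are the mean of at least three determinations ± SEM from two perfusate preparations. Perfusate leucine aminopeptidase activity was 0.05–0.32 nkat/mL. Degradation was also checked with a potato tuber carboxypeptidase inhibitor added.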

Oryctolagus cuniculus [2] = organism: Oryctolagus cuniculus; test: Ability to antagonize endothelin -1 (ET-1) stimulated vasoconstriction in vitro in rabbit femoral artery; type: functional; conditions: read-out: pA2 (converted)
[3] = biological target: T1, Endothelin receptor type B (Rattus norvegicus, UniProt P21451); test: Inhibition of binding to Endothelin B receptor of rat cerebellar membranes.; type: cell membranes, Membrane
T1 sequence (P21451 whole entry): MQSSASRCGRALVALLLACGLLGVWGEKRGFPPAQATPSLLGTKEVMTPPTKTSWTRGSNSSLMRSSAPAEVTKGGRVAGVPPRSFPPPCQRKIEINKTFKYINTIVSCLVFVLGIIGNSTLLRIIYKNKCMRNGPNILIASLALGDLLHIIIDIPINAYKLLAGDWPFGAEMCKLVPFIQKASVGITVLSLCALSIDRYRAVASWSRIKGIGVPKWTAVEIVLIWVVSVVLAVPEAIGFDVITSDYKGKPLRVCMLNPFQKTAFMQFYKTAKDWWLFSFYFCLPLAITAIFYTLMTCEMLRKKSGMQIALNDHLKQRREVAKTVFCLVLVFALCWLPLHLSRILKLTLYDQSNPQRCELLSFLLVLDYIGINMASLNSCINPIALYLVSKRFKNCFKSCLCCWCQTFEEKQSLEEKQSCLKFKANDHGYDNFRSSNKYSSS
Summary of the method: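 Competition binding assays: ETA on rabbit renal vascular smooth muscle cells, ETB on rat cerebellar membranes. Each IC50 comes from a single competition experiment with points measured in duplicate. Where more than one IC50 was determined, values are given as mean ± SEM.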

Caco-2 = test: Permeability in Caco-2 Cell monolayers for the compound; type: functional, cell-based; conditions: Homo sapiens
Summary of the method: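 Transport measured across Caco-2 monolayers (human colon adenocarcinoma line that differentiates to an enterocyte-like phenotype). Each value is the mean of three to five cell monolayers, with standard errors.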

Oryctolagus cuniculus [4] = organism: Oryctolagus cuniculus; test: Ability to antagonize […] SRTX-6c stimulated vasoconstriction in vitro in rabbit pulmonary artery; type: functional; conditions: read-out: pA2 (converted)

Row | IC50 [3] [µM] | Structure (SMILES) | half-life [1] [h] | Permeability (10e4*cm min-1) (Caco-2) | further results
1 | – | CC[C@H](C)[C@H](NC(=O)[C@H](CC(=O)O)NC(=O)[C@H](CC(C)C)NC(=O)[C@H](NC(C)=O)C1c2ccccc2CCc2ccccc21)C(=O)N(C)[C@H](C(=O)N[C@@H](Cc1c[nH]c2ccccc12)C(=O)O)[C@@H](C)CC | 8.97 | – | Kb (Oryctolagus cuniculus [2]): 0.0501 µM
2 | 0.6 | CC[C@H](C)[C@H](NC(=O)[C@H](CC(=O)O)NC(=O)[C@H](CC(C)C)N(C)C(=O)[C@H](NC(C)=O)C(c1ccccc1)c1ccccc1)C(=O)N[C@H](C(=O)N[C@@H](Cc1c[nH]c2ccccc12)C(=O)O)[C@@H](C)CC | – | – | –
3 | > 0.25 | CC[C@H](C)[C@H](NC(=O)[C@@H](NC(=O)[C@H](CC(=O)O)NC(=O)[C@H](CC(C)C)NC(=O)[C@H](NC(C)=O)C(c1ccccc1)c1ccccc1)[C@@H](C)CC)C(=O)CNC(=O)[C@@H](N)Cc1c[nH]c2ccccc12 | – | – | –
4 | – | CC[C@@H](C)[C@H](C(=O)N[C@@H](Cc1c[nH]c2ccccc12)C(=O)O)N(C)C(=O)[C@@H](NC(=O)[C@@H](CC(=O)O)NC(=O)[C@H](CC(C)C)NC(=O)[C@H](NC(C)=O)C1c2ccccc2CCc2ccccc21)[C@@H](C)CC | – | 6.3 | –
5 | – | CC[C@H](C)[C@H](NC(=O)[C@H](CC(=O)O)NC(=O)[C@H](CC(C)C)NC(=O)[C@@H](NC(C)=O)C(c1ccccc1)c1ccccc1)C(=O)N[C@H](C(=O)N[C@@H](Cc1c[nH]c2ccccc12)C(=O)O)[C@@H](C)CC (Ac-[Dip]LDIIW-OH) | 0.302 | 2 | Kb (Oryctolagus cuniculus [4]): 0.501 µM; Kb (Oryctolagus cuniculus [2]): 0.251 µM
6 | 11 | CC[C@H](C)[C@H](NC(=O)[C@H](CC(=O)O)NC(=O)[C@H](CC(C)C)NC(=O)[C@@H](NC(C)=O)C(c1ccccc1)c1ccccc1)C(=O)N[C@H](C(=O)N(C)[C@@H](Cc1c[nH]c2ccccc12)C(=O)O)[C@@H](C)CC (Ac-[Dip]LDII[NMeW]-OH) | – | – | –
7 | 0.08 | CC[C@H](C)[C@H](NC(=O)[C@H](CC(=O)O)NC(=O)[C@H](CC(C)C)NC(=O)[C@@H](NC(C)=O)C(c1ccccc1)c1ccccc1)C(=O)N(C)[C@H](C(=O)N[C@@H](Cc1c[nH]c2ccccc12)C(=O)O)[C@@H](C)CC (Ac-[Dip]LDI[NMeI]W-OH) | 14.6 | 2 | –
8 | > 1 | CC[C@H](C)[C@H](NC(=O)[C@H]([C@@H](C)CC)N(C)C(=O)[C@H](CC(=O)O)NC(=O)[C@H](CC(C)C)NC(=O)[C@@H](NC(C)=O)C(c1ccccc1)c1ccccc1)C(=O)N[C@@H](Cc1c[nH]c2ccccc12)C(=O)O (Ac-[Dip]LD[NMeI]IW-OH) | – | – | –
9 | 1.5 | CC[C@H](C)[C@H](NC(=O)[C@@H](NC(=O)[C@H](CC(=O)O)N(C)C(=O)[C@H](CC(C)C)NC(=O)[C@@H](NC(C)=O)C(c1ccccc1)c1ccccc1)[C@@H](C)CC)C(=O)N[C@@H](Cc1c[nH]c2ccccc12)C(=O)O (Ac-[Dip]L[NMeD]IIW-OH) | – | – | –
10 | 8 | CC[C@H](C)[C@H](NC(=O)[C@H](CC(=O)O)NC(=O)[C@H](CC(C)C)NC(=O)[C@H](C(c1ccccc1)c1ccccc1)N(C)C(C)=O)C(=O)N[C@H](C(=O)N[C@@H](Cc1c[nH]c2ccccc12)C(=O)O)[C@@H](C)CC (Ac-[NMeDip]LDIIW-OH) | – | – | –
11 | – | CC[C@H](C)[C@H](NC(=O)[C@H](CC(=O)O)NC(=O)[C@H](CC(C)C)NC(=O)[C@@H](NC(C)=O)C1c2ccccc2CCc2ccccc21)C(=O)N[C@H](C(=O)N[C@@H](Cc1c[nH]c2ccccc12)C(=O)O)[C@@H](C)CC (Ac-[X2]LDIIW-OH) | – | 4.7 | –
12 | – | CC[C@H](C)[C@H](NC(=O)[C@H](CC(=O)O)NC(=O)[C@H](CC(C)C)NC(=O)[C@H](NC(C)=O)C1c2ccccc2CCc2ccccc21)C(=O)N[C@H](C(=O)N[C@@H](Cc1c[nH]c2ccccc12)C(=O)O)[C@@H](C)CC (Ac-[dGly(5-dibenzosuberyl)]LDIIW-OH) | 0.177 | – | Kb (Oryctolagus cuniculus [4]): 0.1 µM; Kb (Oryctolagus cuniculus [2]): 0.158 µM

Reference: ChEMBL document CHEMBL1130387, “Design of a potent combined pseudopeptide endothelin-A/endothelin-B receptor antagonist, Ac-DBhg16-Leu-Asp-Ile-[NMe]Ile-Trp21 (PD 156252): examination of its pharmacokinetic and spectral properties” (J Med Chem, 1997)
